{"source": "ChEMBL document CHEMBL1155028", "about": "“Synthesis and pharmacological investigation of novel 2-aminothiazole-privileged aporphines” (Bioorg Med Chem, 2008)", "type_in_all_cases": "cell-based", "key": {"[1]": {"target": "T1, 5-hydroxytryptamine receptor 1A (Rattus norvegicus) (UniProt P19327)", "T1 sequence (whole entry)": "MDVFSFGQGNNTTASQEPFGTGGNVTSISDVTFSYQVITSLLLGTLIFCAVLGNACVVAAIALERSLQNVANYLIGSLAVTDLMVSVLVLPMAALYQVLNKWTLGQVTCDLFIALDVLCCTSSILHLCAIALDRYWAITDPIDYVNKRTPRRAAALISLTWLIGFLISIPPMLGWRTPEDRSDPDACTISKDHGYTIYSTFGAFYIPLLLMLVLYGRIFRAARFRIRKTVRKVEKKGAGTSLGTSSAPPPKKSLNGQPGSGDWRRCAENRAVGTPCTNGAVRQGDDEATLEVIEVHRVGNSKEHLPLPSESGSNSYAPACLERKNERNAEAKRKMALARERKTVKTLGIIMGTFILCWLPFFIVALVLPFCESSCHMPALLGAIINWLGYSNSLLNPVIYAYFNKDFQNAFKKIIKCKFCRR", "test": "Displacement of [3H]8-OH-DPAT from rat 5HT1A receptor expressed in CHO cells at 10 uM", "method_in_brief": "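Duplicate incubations ran 50 min at 30 °C in 50 mM Tris, 4 mM MgCl2, pH 7.4. Nonspecific binding was set with 10 µM WAY100635. Bound ligand was separated on GF/B filters, washed with cold Tris/EDTA buffer, and counted by liquid scintillation.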"}, "[2]": {"target": "T2, 5-hydroxytryptamine receptor 1A (Rattus norvegicus, UniProt P19327)", "T2 sequence (P19327 whole entry)": "T1 sequence (whole entry)", "test": "Displacement of [3H]8-OH-DPAT from rat 5HT1A receptor expressed in CHO cells"}, "[3]": {"target": "D(1A) dopamine receptor (Homo sapiens, UniProt P21728)", "sequence (P21728 whole entry)": "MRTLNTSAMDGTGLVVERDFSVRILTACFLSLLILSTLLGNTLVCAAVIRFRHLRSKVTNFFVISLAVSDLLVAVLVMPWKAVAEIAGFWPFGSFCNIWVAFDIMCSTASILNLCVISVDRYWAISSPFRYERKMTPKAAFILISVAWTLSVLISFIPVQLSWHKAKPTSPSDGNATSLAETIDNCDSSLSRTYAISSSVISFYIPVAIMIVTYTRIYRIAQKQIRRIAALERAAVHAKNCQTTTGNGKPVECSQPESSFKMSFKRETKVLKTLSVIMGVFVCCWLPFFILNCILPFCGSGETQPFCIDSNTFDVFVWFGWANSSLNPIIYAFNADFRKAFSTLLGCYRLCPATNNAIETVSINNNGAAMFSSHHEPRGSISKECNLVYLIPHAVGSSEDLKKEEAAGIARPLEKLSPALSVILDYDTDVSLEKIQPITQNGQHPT", "test": "Displacement of [3H]SCH-23390 from human dopamine D1 receptor expressed in HEK293 cells"}, "[4]": {"target": "D(2) dopamine receptor (Homo sapiens, UniProt P14416)", "sequence (P14416 whole entry)": "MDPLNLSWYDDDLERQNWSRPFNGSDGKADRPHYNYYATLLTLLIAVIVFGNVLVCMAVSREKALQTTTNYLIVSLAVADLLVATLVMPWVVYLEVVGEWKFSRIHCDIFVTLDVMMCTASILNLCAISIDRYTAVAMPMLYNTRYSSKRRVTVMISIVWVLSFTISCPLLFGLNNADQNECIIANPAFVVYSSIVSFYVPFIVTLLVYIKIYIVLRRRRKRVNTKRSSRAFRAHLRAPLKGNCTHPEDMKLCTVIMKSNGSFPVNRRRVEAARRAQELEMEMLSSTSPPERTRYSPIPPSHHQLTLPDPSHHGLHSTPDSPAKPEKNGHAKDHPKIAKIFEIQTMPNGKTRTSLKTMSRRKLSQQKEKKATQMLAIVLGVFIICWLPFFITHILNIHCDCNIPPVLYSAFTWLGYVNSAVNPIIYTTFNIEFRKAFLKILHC", "test": "Displacement of [3H]spiperone from human dopamine D2 receptor expressed in HEK293 cells"}}}
{"smiles": "COc1cc2c3c(c1)-c1c(ccc4sc(N)nc14)C[C@H]3N(C)CC2", "values": [{"measurement": "Activity", "setting": "[1]", "result": 48.1, "unit": "%"}]}
{"smiles": "NCCc1c[nH]c2ccc(O)cc12", "values": [{"measurement": "Activity", "setting": "[1]", "result": 100, "unit": "%"}]}
{"smiles": "CN1CCc2cc(N)cc3c2[C@H]1Cc1cccc(N)c1-3", "values": [{"measurement": "Ki", "setting": "[2]", "result": 2300, "unit": "nM"}, {"measurement": "Ki", "setting": "[3]", "result": 2920, "unit": "nM"}, {"measurement": "Activity", "setting": "[1]", "result": 48.1, "unit": "%"}]}
{"smiles": "COc1cc2c3c(c1)-c1c(N)cccc1C[C@H]3N(C)CC2", "values": [{"measurement": "Ki", "setting": "[2]", "result": 640, "unit": "nM"}, {"measurement": "Ki", "setting": "[3]", "result": 78, "unit": "nM"}, {"measurement": "Activity", "setting": "[1]", "result": 94, "unit": "%"}]}
{"smiles": "CCCCC(=O)Oc1cccc2c1-c1cc(OC)cc3c1[C@@H](C2)N(C)CC3", "values": [{"measurement": "Ki", "setting": "[2]", "result": 151, "unit": "nM"}, {"measurement": "Ki", "setting": "[3]", "result": 116, "unit": "nM"}, {"measurement": "Activity", "setting": "[1]", "result": 100, "unit": "%"}]}
{"smiles": "CN1CCc2c3c(cc4nc(N)sc24)-c2c(ccc(O)c2O)C[C@H]31", "values": [{"measurement": "Ki", "setting": "[3]", "result": 2520, "unit": "nM"}, {"measurement": "Ki", "setting": "[4]", "result": 328, "unit": "nM"}]}
